Assay outcomes from PubChem BioAssay.
bCat nuc transl – modulators of beta-catenin nuclear translocation, primary screen, imaging, HeLa cells, immunofluorescence, high-content; nuclear translocation activity, % at 5 µM; 190,000 compounds, 0.3% hits; AID 1665, 2009;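 active = nuclear translocation activity above 50% at 5 µM, with a well cell count of 50 or more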;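 note: per-cell ratio of nuclear to cytoplasmic median beta-catenin stain intensity; plate controls were DMSO negative control for no effect and GSK-3 inhibitor IX positive control for full effect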
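System: HeLa cells, endogenous beta-catenin; compound dosing: 5 µM primary single dose, 0.1% DMSO, 0.02–20 µM confirmation series; incubation: 24 h compound exposure at 37°C, 5% CO2; signal: beta-catenin immunofluorescence imaging with DAPI; evaluation: % activation, nuclear-to-cytoplasmic median beta-catenin signal ratio per cell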
BaF3 tox – parental Ba/F3 cell viability inhibition, counter-screen for JAK2V617F inhibitor project, murine pro-B, CellTiter-Glo luminescence; CellTiter-Glo ATP luminescence; inhibition, % at 5.6 µM; 220,000 compounds, 1.1% hits; AID 1486, 2009;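 active = inhibition above a per-campaign cutoff, the mean inhibition of all tested compounds plus 3 SD, cut at about 27% in these data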;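 note: 0% = DMSO wells and 100% = JAK Inhibitor I control wells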
Ba/F3 V617F tox – reduced viability of JAK2V617F-dependent Ba/F3 cells, primary screen, JAK2V617F inhibitor project, cell-based, Ba/F3 EpoR-JAK2V617F, luminescence; ATP luminescence; AID 1446, 2008; 220,000 compounds, 1.1% hits; inhibition, % at 5.6 µM;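 active = inhibition above the campaign mean plus 3 SD over all tested compounds, cut at about 24% in these data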;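 note: cytokine-independent growth of Ba/F3 cells driven by EpoR plus mutant JAK2; 0% = DMSO-treated cells and 100% = JAK inhibitor I control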
MT stabilizer – microtubule stabilizers in HeLa cells, primary screen, imaging, high-content imaging. HeLa tubulin immunostaining HCS, 24 h; share of cells brighter than vehicle mean+2SD. % tubulin-high responders, % at 10 µM. 200,000 compounds, 0.83% hits;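 active = plate Z-score above 3 for both tubulin-high and condensed-nucleus cell shares, with cell loss under 80%, at 10 µM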;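 note: anti alpha tubulin signal scored within the nucleus-defined area of each cell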
L major viab – Leishmania major promastigote growth inhibition, primary screen | inhibition, % at 10 µM | 200,000 compounds, 9% hits | AID 1063, 2008 | Leishmania major promastigotes, resazurin fluorescence viability; in the data active = inhibition above about 50%;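 note: promastigotes grown with compound for 44 hours at 28 °C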
APP 5UTR inh – inhibitors of APP translation via 5'UTR reporter, primary screen, APP 5'UTR luciferase, SH-SY5Y cells; SH-SY5Y APP 5'UTR-luciferase reporter, luminescence; inhibition, % at 2 µM; 190,000 compounds, 0.82% hits;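 active = inhibition above a set limit, derived from the sample mean plus 3 SD, cut at about 45% in these data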
Starred values were filed as active, the others as inactive; · = not tested or not shown. In the library only some 9.6% were active in any assay of this set; here they are far more common.

SMILES	bCat nuc transl	BaF3 tox	Ba/F3 V617F tox	MT stabilizer	L major viab	APP 5UTR inh
CNC(=O)C1Cc2ccccc2CN1S(=O)(=O)c1cccs1 (centres undefined)	-1	4	1	3	68*	-24
O=C(NCCc1ccccc1)c1ccc(NCC2CCCO2)c([N+](=O)[O-])c1 (centres undefined)	-1	2	-1	2	42	-17
COC(=O)NCC(c1cccnc1)N1CCN(c2ccccc2OC)CC1 (centres undefined)	-1	4	-1	8	70*	-6
S=C(NCCSCc1ccc(Cl)c(Cl)c1)Nc1ccccc1	·	4	2	3	15	7
CCC(=NCCc1c(C)[nH]c2ccccc12)C1=C(O)CC(c2ccccc2)CC1=O (centres undefined)	80*	4	-4	15*	96*	29
COc1ccc2nc(NC(=O)C3CCN(S(=O)(=O)c4cccnc4)CC3)sc2c1	·	-1	-1	1	54*	8
CCN(CC)S(=O)(=O)c1cc(C(=O)c2nccn2C)ccc1Cl	-4	5	3	5	-7	14
Oc1ccc(/C=N/NC(=S)N2CCOCC2)cc1	-5	9	4	5	9	-7
Cc1nc(-c2ccc(Br)cc2)ccc1C(=O)O	-1	3	0	1	-9	6
Cc1cc(C(=O)Cn2c(CO)nc3ccccc32)c(C)n1C	-2	2	-3	·	·	·
CCCNc1nc2c(c(=O)n(C)c(=O)n2C)n1Cc1cccc(C)c1	-4	45*	42*	3	5	-8
CC(C)(C)N(Cc1ccccc1)C(=O)COC(=O)Cn1cnc2ccccc2c1=O	0	6	-3	4	10	10
Cc1ccccc1CSCC(=O)Nc1c(C)n(C)n(-c2ccccc2)c1=O	-6	9	4	3	-4	-2
CCc1cccc(N(C(=O)c2csnn2)C(C(=O)NC(C)(C)C)c2ccncc2)c1 (centres undefined)	0	7	-2	1	-5	1
COc1ccc(CCN(Cc2cc3ccc(C)cc3n3nnnc23)C(C)=O)cc1OC	0	12	2	2	10	23
CCN(CC)CC(=O)Nc1cccc2c1C(=O)c1ccccc1C2=O	·	5	0	2	9	-8
C=CCc1ccccc1OCCn1ccnc1	0	7	4	2	1	-27
CCC(=O)Nc1ccc(N2CCN(S(C)(=O)=O)CC2)cc1	-1	5	4	6	67*	2
NNC(=O)c1[nH]c2ccc(Br)cc2c1-c1ccccc1	-1	3	-2	·	·	·
CC1(C)COC(/C=C/c2cccc([N+](=O)[O-])c2)=N1	8	-2	5	24*	98*	8
CCc1ccc(OCC(O)CN2CCN(c3ccccc3)CC2)cc1 (centres undefined)	0	-1	0	3	94*	-4
CCN(CC)c1ccc2cc(-c3nc4ccccc4n3C)c(=O)oc2c1	66*	77*	69*	29*	3	87*
CC(NC(=O)Nc1nnc(C(F)(F)F)s1)(C(F)(F)F)C(F)(F)F	0	40*	37*	4	43	1
COc1cc(/C=C/C(=O)Nc2ccc(C(C)=O)cc2)cc(OC)c1OC	·	1	-4	4	69*	3
COc1ccc(NC(=O)/C(=C/c2ccc3c(c2)OCO3)NC(C)=O)cc1	-3	6	2	3	71*	-25
COCCn1c(SCC(=O)N2CC(=O)Nc3ccccc32)nc2ccccc21	·	5	-3	3	52*	11
O=C(Nc1ccc(Cl)c(Cl)c1)Nc1nccs1	12	71*	73*	·	·	·
CC1CCCCN1C(=O)Nc1cccc(C(F)(F)F)c1 (centres undefined)	-1	8	0	2	10	-1
CC(c1cccs1)N(C(=O)Nc1ccccc1)C1CCCCC1 (centres undefined)	1	6	-1	4	38	-10
